{
  "source": "paper PMC5760825",
  "about": "(Journal of Pharmaceutical Analysis, 2011)",
  "key": {"[1]": {"assay_type": "in vivo, human (healthy Chinese volunteers)", "details": "for Cmax: plasma", "outline": "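Open-label, randomized, parallel-group study. Thirty healthy volunteers (5 men, 5 women per group) took single oral doses of 500, 1000 or 1500 mg glucosamine sulfate, as dispersible tablets, with 250 mL water after an overnight fast. The 500 mg group continued at 500 mg t.i.d. for 7 days, with troughs on days 4–7. Heparinized plasma was taken from 0 to 24 h. Cmax came from the observed curves, other parameters from non-compartmental analysis, and group differences from ANOVA.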"}, "[2]": {"assay_type": "in vivo, human (healthy Chinese volunteers)", "details": "n=10; for Urine excretion (% of dose): single oral dose 1000 mg, mean±SD"}, "[3]": {"assay_type": "in vitro ADME, human", "details": "for Stability, Accuracy (% of nominal conc.): plasma", "outline": "(§1)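 Glucosamine was spiked into blank human matrix at low and high QC levels: plasma 0.020 and 1.66 μg/mL, urine 2.21 and 42.7 μg/mL, n=2. Freeze-thaw used 24 h at −20 °C, thawing at room temperature and 12 h refreezing, up to three cycles. Short-term storage was 8 h at room temperature and long-term storage up to 60 days at −20 °C. Samples were compared with fresh references and accuracy given as found versus nominal.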"}, "[4]": {"assay_type": "in vitro ADME, human", "details": "urine", "outline": "as §1"}, "[5]": {"details": "cited from earlier work"}, "[6]": {"details": "before administration, Chinese volunteers, n=30"}, "[7]": {"details": "multiple doses 500 mg t.i.d., 7th day, mean±SD, n=10"}, "[8]": {"details": "single oral dose 500 mg, mean±SD, n=10"}, "[9]": {"details": "single oral dose 1000 mg, mean±SD, n=10"}, "[10]": {"details": "single oral dose 1500 mg, mean±SD, n=10"}, "[11]": {"details": "before administration, Chinese volunteers"}},
  "note": "Read-outs that look alike come from different tables or passages of the source.",
  "data": [
    {"substance": "2-amino-2-deoxy-D-glucose [glucosamine]", "values": [
      {"measurement": "accumulation after multiple doses", "setting": "[1]; 500 mg t.i.d. for 7 consecutive days vs single dose", "value": "no significant accumulation effects"},
      {"measurement": "dose linearity of absorption (dose-normalized AUC and Cmax)", "setting": "[1]; 1500 mg vs 500 and 1000 mg dose groups, P<0.05", "value": "non-linear absorption at higher doses"},
      {"measurement": "time at which peak concentration was reached", "setting": "[1]; after oral administration, all dose groups", "value": "about 2 h"},
      {"measurement": "plasma glucosamine baseline levels, mean", "setting": "[1]; [6]", "value": "16.7 ± 26.9", "unit": "ng/mL"},
      {"measurement": "plasma glucosamine baseline levels, range", "setting": "[1]; [6]", "value": "0 to 120", "unit": "ng/mL"},
      {"measurement": "AUC0–10", "setting": "[1]; [7]", "value": "1020 ± 240", "unit": "ng·h/mL"},
      {"measurement": "AUC0–∞", "setting": "[1]; [7]", "value": "1020 ± 240", "unit": "ng·h/mL"},
      {"measurement": "AUCss", "setting": "[1]; [7]", "value": "1000 ± 240", "unit": "ng·h/mL"},
      {"measurement": "Css_av", "setting": "[1]; [7]", "value": "125 ± 31", "unit": "ng/mL"},
      {"measurement": "Css_min", "setting": "[1]; [7]", "value": "59 ± 56", "unit": "ng/mL"},
      {"measurement": "DF", "setting": "[1]; [7]", "value": "1.90±0.93", "unit": "%"},
      {"measurement": "MRT0–10", "setting": "[1]; [7]", "value": "2.70 ± 0.34", "unit": "h"},
      {"measurement": "Tmax", "setting": "[1]; [7]", "value": "1.90 ± 1.10", "unit": "h"},
      {"measurement": "t1/2", "setting": "[1]; [7]", "value": "1.41 ± 0.76", "unit": "h"},
      {"measurement": "Cmax", "setting": "[1]; [7]", "value": "294 ± 76", "unit": "ng/mL"},
      {"measurement": "time at which plasma glucosamine was eliminated to the baseline level", "setting": "[1]; post-dosing", "value": "about 10 h"},
      {"measurement": "AUC0–10", "setting": "[1]; [8]", "value": "1420 ± 200", "unit": "ng·h/mL"},
      {"measurement": "AUC0–∞", "setting": "[1]; [8]", "value": "1430 ± 210", "unit": "ng·h/mL"},
      {"measurement": "MRT0–10", "setting": "[1]; [8]", "value": "3.18 ± 0.71", "unit": "h"},
      {"measurement": "Tmax", "setting": "[1]; [8]", "value": "2.60 ± 1.39", "unit": "h"},
      {"measurement": "t1/2", "setting": "[1]; [8]", "value": "1.17 ± 0.40", "unit": "h"},
      {"measurement": "AUC0–10", "setting": "[1]; [9]", "value": "3370 ± 1020", "unit": "ng·h/mL"},
      {"measurement": "AUC0–∞", "setting": "[1]; [9]", "value": "3420 ± 1010", "unit": "ng·h/mL"},
      {"measurement": "MRT0–10", "setting": "[1]; [9]", "value": "3.57 ± 0.24", "unit": "h"},
      {"measurement": "Tmax", "setting": "[1]; [9]", "value": "2.70 ± 0.86", "unit": "h"},
      {"measurement": "t1/2", "setting": "[1]; [9]", "value": "1.32 ± 0.35", "unit": "h"},
      {"measurement": "Cmax", "setting": "[1]; [9]", "value": "795 ± 280", "unit": "ng/mL"},
      {"measurement": "AUC0–10", "setting": "[1]; [10]", "value": "4030 ± 1280", "unit": "ng·h/mL"},
      {"measurement": "AUC0–∞", "setting": "[1]; [10]", "value": "4180 ± 1400", "unit": "ng·h/mL"},
      {"measurement": "MRT0–10", "setting": "[1]; [10]", "value": "3.30 ± 0.61", "unit": "h"},
      {"measurement": "Tmax", "setting": "[1]; [10]", "value": "1.90 ± 0.84", "unit": "h"},
      {"measurement": "t1/2", "setting": "[1]; [10]", "value": "1.36 ± 0.94", "unit": "h"},
      {"measurement": "Cmax", "setting": "[1]; [10]", "value": "925 ± 280", "unit": "ng/mL"},
      {"measurement": "urine glucosamine levels (baseline), mean", "setting": "[2]; [11]", "value": "4.96 ± 1.74", "unit": "µg/mL"},
      {"measurement": "urine glucosamine levels (baseline), range", "setting": "[2]; [11]", "value": "2.79 to 8.07", "unit": "µg/mL"},
      {"measurement": "Urine excretion (% of dose)", "setting": "[2]; 0–3 h after dosing", "value": "0.434±0.300", "unit": "%"},
      {"measurement": "Urine excretion (% of dose)", "setting": "[2]; 0–6 h after dosing", "value": "1.39±1.45", "unit": "%"},
      {"measurement": "Urine excretion (% of dose)", "setting": "[2]; 0–10 h after dosing", "value": "1.83±1.84", "unit": "%"},
      {"measurement": "Urine excretion (% of dose)", "setting": "[2]; 0–14 h after dosing", "value": "1.90±1.86", "unit": "%"},
      {"measurement": "Urine excretion (% of dose)", "setting": "[2]; 0–24 h after dosing", "value": "1.99±1.86", "unit": "%"},
      {"measurement": "Stability, Accuracy (% of nominal conc.)", "setting": "[3]; 0.020 μg/mL, Freeze-thaw (n=3)", "value": 100.0, "unit": "%"},
      {"measurement": "Stability, Accuracy (% of nominal conc.)", "setting": "[3]; 0.020 μg/mL, Long-term after 60 d (−20 °C)", "value": 90.0, "unit": "%"},
      {"measurement": "Stability, Accuracy (% of nominal conc.)", "setting": "[3]; 1.660 μg/mL, Freeze-thaw (n=3)", "value": 105.2, "unit": "%"},
      {"measurement": "Stability, Accuracy (% of nominal conc.)", "setting": "[3]; 1.660 μg/mL, Long-term after 60 d (−20 °C)", "value": 106.6, "unit": "%"},
      {"measurement": "Stability, Accuracy (% of nominal conc.)", "setting": "[3]; 1.660 μg/mL, Short-term after 8 h (25 °C)", "value": 98.4, "unit": "%"},
      {"measurement": "stability in plasma and urine under different storage conditions", "setting": "[3]; three freeze-thaw cycles, 8 h bench-top, −20 °C up to 2 months, plasma and urine", "value": "stable"},
      {"measurement": "Stability, Accuracy (% of nominal conc.)", "setting": "[4]; 2.21 μg/mL, Freeze-thaw (n=3)", "value": 106.6, "unit": "%"},
      {"measurement": "Stability, Accuracy (% of nominal conc.)", "setting": "[4]; 2.21 μg/mL, Long-term after 60 d (−20 °C)", "value": 99.2, "unit": "%"},
      {"measurement": "Stability, Accuracy (% of nominal conc.)", "setting": "[4]; 2.21 μg/mL, Short-term after 8 h (25 °C)", "value": 104.2, "unit": "%"},
      {"measurement": "Stability, Accuracy (% of nominal conc.)", "setting": "[4]; 42.7 μg/mL, Freeze-thaw (n=3)", "value": 105.3, "unit": "%"},
      {"measurement": "Stability, Accuracy (% of nominal conc.)", "setting": "[4]; 42.7 μg/mL, Long-term after 60 d (−20 °C)", "value": 103.7, "unit": "%"},
      {"measurement": "Stability, Accuracy (% of nominal conc.)", "setting": "[4]; 42.7 μg/mL, Short-term after 8 h (25 °C)", "value": 111.2, "unit": "%"},
      {"measurement": "plasma glucosamine baseline levels, mean value", "setting": "[5]; Caucasian volunteers", "value": 45.3, "unit": "ng/mL"},
      {"measurement": "Endogenous level of glucosamine in human plasma", "setting": "[5]; human plasma", "value": "10 to 200", "unit": "ng/mL"}
    ]}
  ]
}
